TAAR1 agonist: human TAAR1 agonists, primary screen, Fluo-8 calcium fluorescence, CHO RD-HGA16 cells. Trace amine-associated receptor 1 (Homo sapiens), Q96RJ0. vehicle wells 0%, saturating PEA agonist 100%. activation, % at 3 µM. 360,000 compounds, 0.99% hits. AID 624467, 2012;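 active means activation above the mean activation of all test compounds in the run plus 3 SD, cut at about 38% in these data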
Target sequence (Q96RJ0 whole entry, looked up): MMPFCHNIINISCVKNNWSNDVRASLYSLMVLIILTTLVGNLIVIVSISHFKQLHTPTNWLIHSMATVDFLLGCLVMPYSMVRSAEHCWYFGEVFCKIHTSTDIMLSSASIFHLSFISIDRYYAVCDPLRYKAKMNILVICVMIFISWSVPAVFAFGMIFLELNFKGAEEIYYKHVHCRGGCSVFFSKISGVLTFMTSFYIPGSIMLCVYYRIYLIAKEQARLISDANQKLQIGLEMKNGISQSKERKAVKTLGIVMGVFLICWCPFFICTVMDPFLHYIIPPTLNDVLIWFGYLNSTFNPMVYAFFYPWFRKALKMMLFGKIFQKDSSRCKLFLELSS
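System: CHO-derived RD-HGA16 cells with stable Gα16 and human TAAR1 / Times: 17-24 h plating, Fluo-8 75 min 37 °C, 30 min RT / Technique: calcium-sensitive Fluo-8 signal, excitation 470-495, emission 515-575 nm / Measure: % activation relative to PEA EC100 response / Benchmarks: DMSO and PEA EC100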
OX1R antag-1: antagonists of human orexin 1 receptor (OX1R); Orexin/Hypocretin receptor type 1 (Homo sapiens), O43613; OX1R-expressing cells, FRET antagonist read-out; inhibition, % at 6.6 µM; 330,000 compounds, 1.8% hits; AID 485270, 2010; in the data active means inhibition mostly above about 38%, no sharp cut-off; inactive means mostly below about 40%;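 further: 0% = agonist challenge alone and 100% = reference antagonist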
TAAR1 antagonist: human TAAR1 antagonists, primary screen, Fluo-8 calcium fluorescence, CHO RD-HGA16 cells; antagonist; 360,000 compounds, 1.5% hits; Trace amine-associated receptor 1 (Homo sapiens), Q96RJ0; inhibition, % at 3 µM; AID 624466, 2012;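 active means inhibition above a per-plate cutoff, the mean inhibition of test compounds on that plate plus 3 SD, cut at about 49% in these data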;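 further: 0% = DMSO plus EC80 beta-PEA response and 100% = DMSO alone without agonist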
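test system = CHO RD-HGA16 cells bearing hTAAR1 | replication = singlicate | controls = DMSO-only wells and EC80 β-PEA-stimulated wells | reagent = EC80 β-phenethylamine stimulus | read-out basis = percent inhibition of PEA-evoked calcium signal, max/basal emission ratio | schedule = seeding 17-24 h prior, 75-min 37 °C, 30-min RT dye loading | signal = kinetic Fluo-8 calcium fluorescence measurement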
OX1R antag-2: OX1R (HCRTR1) antagonists, primary screen, fluorescence, CHO/OX1R cells, Fluo-8 calcium, orexin A; Orexin/Hypocretin receptor type 1 (Homo sapiens), O43613; Fluo-8 calcium fluorescence; inhibition, % at 5 µM; 330,000 compounds, 0.43% hits; AID 434989, 2010;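 active means inhibition above its plate's threshold, mean inhibition of all tested compounds on the plate plus 3 SD, cut at about 37% in these data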;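 further: 0% = orexin A challenge wells and 100% = SB-334867-A antagonist wells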
CHO parental Ca: ATP-evoked calcium signal inhibitors, parental CHO, primary screen, counter-screen for OX1R antagonist project, cell-based, fluorescence, Fluo-8 calcium dye | 330,000 compounds, 0.63% hits | parental CHO-K1, ATP-induced calcium, Fluo-8 fluorescence | inhibition, % at 5.6 µM;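 active means inhibition above that plate's mean sample inhibition plus 3 SD, cut at about 26% in these data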;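 further: 0% = ATP-challenged DMSO wells and 100% = DMSO wells without ATP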
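Assay system: untransfected parental CHO cell line. Also added: ATP agonist challenge. Dosing: one dose, 5.6 µM nominal. Measured by: Fluo-8 fluorescence. Read-out: % inhibition. Benchmarks: ATP wells versus no-ATP DMSO wells. Repeats: no replicates.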
NTR1 agonist: agonists of human NTR1, primary screen, imaging, U2OS cells, beta-arrestin-GFP, high content. NTR1-U2OS beta-arrestin-GFP spot imaging, agonist mode. activation, % at 20 µM. 330,000 compounds, 0.17% hits. AID 493036, 2011;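 active means activation at or above 40% of the spot to cytoplasm intensity ratio, with at least 20 cells analyzed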;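 further: 0% = DMSO without peptide and 100% = 100 nM NTR1 peptide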
TAAR1 ag conf: human TAAR1 agonists, retest of hits, confirmation, Fluo-8 calcium fluorescence, CHO RD-HGA16 cells; shares compounds with TAAR1 agonist; scaled: DMSO 0%, maximal phenethylamine 100%; activation, % at 3 µM; 2,400 compounds, 82% hits;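 active means activation above a cutoff set at the run's mean compound activation plus 3 SD, cut at about 39% in these data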
Ga16 ag counter: nonselective calcium mobilization agonists, CHO-Ga16 cells, counter-screen for hTAAR1 agonist project, cell-based, fluorescence, CHO-Ga16 parental line | shares compounds with TAAR1 agonist | activation, % at 3 µM | 2,400 compounds, 50% hits | Fluo-8 calcium fluorescence; normalized to maximal ATP response, DMSO zero;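 active means activation above the run cutoff, the mean activation over all tested wells plus 3 SD, cut at about 12% in these data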;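 further: 0% = DMSO wells and 100% = maximal ATP response on the peak over basal ratio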
TAAR1 desens: TAAR1 desensitization by agonist hits, confirmation, counter-screen for TAAR1 agonist project, cell-based, fluorescence, tachyphylaxis; shares compounds with TAAR1 agonist; CHO RD-HGA16 hTAAR1, Fluo-8 calcium, beta-PEA response inhibition; inhibition, % at 3 µM; 2,400 compounds, 46% hits;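 active means inhibition above the run cutoff, the mean inhibition of all test compounds plus 3 SD, cut at about 49% in these data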;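 further: beta-PEA stimulus applied at its EC80; loss of beta-PEA calcium signal after compound pretreatment read as receptor desensitization; 0% = DMSO with beta-PEA at EC80 and 100% = DMSO alone without agonist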
Ga16 nonsel ant: inhibition of ATP-evoked calcium response in CHO-Ga16 cells, counter-screen for TAAR1 agonist project, cell-based, fluorescence | AID 651952, 2012 | inhibition, % at 3 µM | shares compounds with TAAR1 agonist | CHO-Ga16 ATP-induced calcium, Fluo-8 fluorescence | 2,400 compounds, 39% hits;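 active means inhibition above the plate's mean compound inhibition plus 3 SD, computed per plate, cut at about 22% in these data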;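 further: 0% = EC80 ATP with DMSO and 100% = DMSO wells without ATP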
Numbers without * were called inactive. An excerpt weighted towards active compounds, which were near 4% of everything screened.

For COC(=O)c1cc(NC(=O)c2ccccc2)c(=O)oc1/C=C/Nc1ccc(Oc2ccccc2)cc1 the results were TAAR1 agonist 50*, TAAR1 antagonist 68*, NTR1 agonist 0, TAAR1 ag conf 62*, Ga16 ag counter 73*, TAAR1 desens 85* and Ga16 nonsel ant 87*.
For COc1ccc2oc(C(=O)OCC(=O)NCc3ccccc3OC)c(C)c2c1 the results were TAAR1 agonist 70*, OX1R antag-1 11, TAAR1 antagonist 91*, OX1R antag-2 -4, CHO parental Ca 56*, NTR1 agonist 0, TAAR1 ag conf 23, Ga16 ag counter 5, TAAR1 desens 52* and Ga16 nonsel ant 15.
Cn1sc2ccccc2c1=O was read as TAAR1 agonist 46*, TAAR1 antagonist -3, TAAR1 ag conf 37, Ga16 ag counter 26*, TAAR1 desens 20 and Ga16 nonsel ant 11.
`O=C(O)CCN1C(=O)c2ccc(NC(=O)COc3ccccc3)cc2C1=O` gave TAAR1 agonist 0, OX1R antag-1 17, TAAR1 antagonist -8, OX1R antag-2 14, CHO parental Ca -1 and NTR1 agonist 1.
CN1C(C(=O)NCCc2cccs2)CC2Cn3c(nc4cc5ccccc5cc43)C21 (stereo unspecified) was read as TAAR1 agonist 78*, OX1R antag-1 30, TAAR1 antagonist 51*, OX1R antag-2 -14, CHO parental Ca -11, NTR1 agonist -6, TAAR1 ag conf 92*, Ga16 ag counter 15*, TAAR1 desens 83* and Ga16 nonsel ant 11.
Screening O=C(NCc1cccs1)c1cc(-c2ccccc2)on1 returned TAAR1 agonist 57*, OX1R antag-1 5, TAAR1 antagonist 40, OX1R antag-2 -3, CHO parental Ca -6, NTR1 agonist -1, TAAR1 ag conf 28, Ga16 ag counter 19*, TAAR1 desens 14 and Ga16 nonsel ant 23*.
For O=C(N[C@H](C(=O)N1CCC[C@H]1C(=O)NCc1ccccc1)c1ccccc1)c1ccc(Cl)cc1Cl the results were TAAR1 agonist 0 and TAAR1 antagonist 5.
For CN(C(=O)CSc1nnc(-c2ccco2)n1Cc1ccccc1)C1CCS(=O)(=O)C1 (stereo unspecified) the results were TAAR1 agonist 2, OX1R antag-1 13, TAAR1 antagonist 13, OX1R antag-2 11, CHO parental Ca -8 and NTR1 agonist 0.
